Source: ChEMBL document CHEMBL1135537, “Design, synthesis, and biological evaluation of indolequinone phosphoramidate prodrugs targeted to DT-diaphorase” (2002)

Tests used:
A498 = assay: Growth inhibitory activity against A498-2LM human solid tumor cell line using MTT assay; assay type: functional
Summary of the method: (§1)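 MTT assay. Cells were seeded at (1-2) × 10^4 per well and left to attach for 24 h. Compound was taken up in DMSO and serially diluted in medium, keeping final DMSO at 1% or less, then exposed for 72 h. MTT was added for 4–5 h, formazan was dissolved in DMSO, and absorbance was read at 570 nm. GI50 was taken from percent-of-control versus concentration plots; each compound was assayed twice and the results averaged.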

BE = assay: Inhibitory concentration that reduces clonogenic survival by 2 log units (99%) 2-hour after drug treatment in BE human colon carcinoma cell line.; assay type: functional
Summary of the method: (§2)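 Clonogenic assay. Exponentially growing cells at 1–1.2 × 10^5 cells/mL in serum-free MEM with 0.02 M HEPES were exposed for 2 h at 37 °C, 5% CO2, to five final concentrations. Ethanol was the vehicle at 1% final, with an ethanol-only control. Cells were then rinsed, plated at 2–3 densities in five replicates and grown 10 days. Crystal-violet-stained colonies of ≥50 cells were counted, and LC99 was read from log surviving fraction versus concentration. Runs were done at least twice and averaged.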

HT-29 [1] = assay: Inhibitory concentration that reduces clonogenic survival by 2 log units (99%) 2-hour after drug treatment in HT-29 human colon carcinoma cell line.; assay type: functional; summary of the method: as §2
HT-29 [2] = assay: Growth inhibitory activity against HT-29 human solid tumor cell line using MTT assay; assay type: functional; summary of the method: as §1
MDA-MB-231 = assay: Growth inhibitory activity against human MDA-231 cell line using MTT assay.; assay type: functional; summary of the method: as §1
MIA PaCa-2 = assay: Growth inhibitory activity against PaCa-2 human solid tumor cell line using MTT assay; assay type: functional; summary of the method: as §1
UMUC3 = assay: Growth inhibitory activity against UMUC3 human solid tumor cell line using MTT assay; assay type: functional; summary of the method: as §1
A549 = assay: Growth inhibitory activity against A549 human solid tumor cell line using MTT assay; assay type: functional; summary of the method: as §1
PC-3 = assay: Growth inhibitory activity against human PC-3 cell line using MTT assay.; assay type: functional; summary of the method: as §1
[3] = biological target: NAD(P)H dehydrogenase [quinone] 1 (Homo sapiens) (UniProt P15559); assay: Kinetic parameter Kcat was reported against DT-diaphorase
Chain of NAD(P)H dehydrogenase [quinone] 1 (Homo sapiens) (P15559 whole entry): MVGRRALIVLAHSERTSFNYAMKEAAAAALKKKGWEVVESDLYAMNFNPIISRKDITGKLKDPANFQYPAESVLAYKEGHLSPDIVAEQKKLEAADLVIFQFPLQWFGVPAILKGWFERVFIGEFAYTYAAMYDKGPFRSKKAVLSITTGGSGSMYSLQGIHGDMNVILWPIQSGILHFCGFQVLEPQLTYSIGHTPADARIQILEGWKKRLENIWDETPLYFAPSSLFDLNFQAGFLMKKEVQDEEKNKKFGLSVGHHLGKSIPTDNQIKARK
Summary of the method: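 Recombinant purified human DTD in Tris buffer (0.05 M, pH 7.6) with dithiothreitol (0.01 mM), NADH (1 mM), cytochrome c (55 μM) and varied indolequinone in DMSO. Run at 25 °C, started with enzyme, in triplicate. Cytochrome c reduction was followed at 550 nm, with no-enzyme background rates. kcat came from Hanes plots of initial linear rates (ε 1.85 × 10^4 M-1 cm-1). Values average ≥2 experiments.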

[4] = Selectivity ratio of LC99 of BE to LC99 of HT-29; assay type: functional
Summary of the method: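 Ratio of the BE LC99 to the HT-29 LC99, both from a 2 h clonogenic exposure in serum-free MEM/HEPES with 1% ethanol vehicle. Colonies of ≥50 cells were counted after 10 days, and LC99 was taken from log surviving fraction versus concentration plots.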

Structure (SMILES): COC1=CC(=O)c2c(c(COP(N)(=O)N3CCOCC3)cn2C)C1=O (stereo unspecified)
- GI50 (A498): 1200 nM
- LC99 (BE): >100 µM
- LC99 (HT-29 [1]): >100 µM
- GI50 (HT-29 [2]): 7700 nM
- GI50 (MDA-MB-231): 9300 nM
- GI50 (MIA PaCa-2): 9800 nM
- GI50 (UMUC3): 8200 nM
- GI50 (A549): 12000 nM
- GI50 (PC-3): 15000 nM

Structure (SMILES): COC1=CC(=O)c2c(cc(COP(=O)(N(C)CCBr)N(C)CCBr)n2C)C1=O
- GI50 (A498): 2300 nM
- LC99 (BE): 2 µM
- k cat [3]: 1.28 s⁻¹
- LC99 (HT-29 [1]): 0.35 µM
- GI50 (HT-29 [2]): 200 nM
- GI50 (MDA-MB-231): 840 nM
- GI50 (MIA PaCa-2): 8 nM
- GI50 (UMUC3): 17 nM
- Selectivity [4]: 6
- GI50 (A549): 1700 nM
- GI50 (PC-3): 940 nM

Structure (SMILES): COC1=CC(=O)c2c(c(COP(N)(=O)N(CCBr)CCBr)cn2C)C1=O (stereo unspecified)
- GI50 (A498): 1000 nM
- LC99 (BE): 0.47 µM
- LC99 (HT-29 [1]): 0.24 µM
- GI50 (HT-29 [2]): 240 nM
- GI50 (MDA-MB-231): 190 nM
- GI50 (MIA PaCa-2): 220 nM
- GI50 (UMUC3): 10 nM
- Selectivity [4]: 2
- GI50 (A549): 400 nM
- GI50 (PC-3): 650 nM

Structure (SMILES): COC1=CC(=O)c2c(c(CO)cn2C)C1=O
- k cat [3]: 136 s⁻¹

Structure (SMILES): COC1=CC(=O)c2c(cc(CO)n2C)C1=O
- k cat [3]: 77 s⁻¹

Structure (SMILES): COC1=CC(=O)c2c(cc(COP(N)(=O)N3CCOCC3)n2C)C1=O (stereo unspecified)
- GI50 (A498): 12000 nM
- LC99 (BE): >100 µM
- k cat [3]: 4.9 s⁻¹
- LC99 (HT-29 [1]): >100 µM
- GI50 (HT-29 [2]): 15000 nM
- GI50 (MDA-MB-231): 13000 nM
- GI50 (MIA PaCa-2): 10000 nM
- GI50 (UMUC3): 10000 nM
- GI50 (A549): 45000 nM
- GI50 (PC-3): 14000 nM

Structure (SMILES): COC1=CC(=O)c2c(cc(COP(N)(=O)N(CCCl)CCCl)n2C)C1=O (stereo unspecified)
- GI50 (A498): 980 nM
- LC99 (BE): 7.6 µM
- k cat [3]: 2.6 s⁻¹
- LC99 (HT-29 [1]): 0.11 µM
- GI50 (HT-29 [2]): 210 nM
- GI50 (MDA-MB-231): 870 nM
- GI50 (MIA PaCa-2): 31 nM
- GI50 (UMUC3): 10 nM
- Selectivity [4]: 69
- GI50 (A549): 22 nM
- GI50 (PC-3): 260 nM

Structure (SMILES): COC1=CC(=O)c2c(cc(COP(N)(=O)N(CCBr)CCBr)n2C)C1=O (stereo unspecified)
- GI50 (A498): 200 nM
- LC99 (BE): 4.2 µM
- k cat [3]: 1.6 s⁻¹
- LC99 (HT-29 [1]): 0.077 µM
- GI50 (HT-29 [2]): 61 nM
- GI50 (MDA-MB-231): 1600 nM
- GI50 (MIA PaCa-2): 15 nM
- GI50 (UMUC3): 2 nM
- Selectivity [4]: 65
- GI50 (A549): 3 nM
- GI50 (PC-3): 490 nM

Structure (SMILES): CC1=CC(=O)c2ccccc2C1=O
- k cat [3]: 960 s⁻¹

Structure (SMILES): COC1=CC(=O)c2c(c(COC(C)=O)cn2C)C1=O
- GI50 (A498): 37 nM
- LC99 (BE): 5.3 µM
- k cat [3]: 4 s⁻¹
- LC99 (HT-29 [1]): 0.54 µM
- GI50 (HT-29 [2]): 3 nM
- GI50 (MDA-MB-231): 250 nM
- GI50 (MIA PaCa-2): 4 nM
- GI50 (UMUC3): 7 nM
- Selectivity [4]: 10
- GI50 (A549): 440 nM
- GI50 (PC-3): 5 nM

Structure (SMILES): COC1=CC(=O)c2c(c(COP(=O)(N(C)CCBr)N(C)CCBr)cn2C)C1=O
- GI50 (A498): 340 nM
- LC99 (BE): 0.14 µM
- LC99 (HT-29 [1]): 0.07 µM
- GI50 (HT-29 [2]): 65 nM
- GI50 (MDA-MB-231): 40 nM
- GI50 (MIA PaCa-2): 25 nM
- GI50 (UMUC3): 2 nM
- Selectivity [4]: 2
- GI50 (A549): 23 nM
- GI50 (PC-3): 66 nM

Structure (SMILES): COC1=CC(=O)c2c(cc(COC(C)=O)n2C)C1=O
- GI50 (A498): 34000 nM
- LC99 (BE): >100 µM
- k cat [3]: 30 s⁻¹
- LC99 (HT-29 [1]): >100 µM
- GI50 (HT-29 [2]): 34000 nM
- GI50 (MDA-MB-231): > 38000 nM
- GI50 (MIA PaCa-2): 35000 nM
- GI50 (UMUC3): 9600 nM
- GI50 (A549): 26000 nM
- GI50 (PC-3): > 38000 nM
